Molecules are shown by their SMILES. pIC50: −log10 of the molar value.

These results are taken from publication PMC2952073 (Bioorganic & medicinal chemistry, 2010).

The subject of data set [1] is Gli1-mediated transcription (human full-length Gli1). The data set can be described thus: Gli-Luc reporter assay in C3H10T1/2 cells transfected with Gli1. It counts as cell-based. As to conditions: for inhibition of Gli1-mediated transcription (Gli-Luc), relative potency in words: Gli1-transfected C3H10T1/2 cells, 10 µM or 20 µM, 24 h.
Data set [2] concerns medulloblastoma. As to conditions: mouse model in which SuFu is inactivated; cited from earlier work.
The next data set has as its system bone development. As to conditions: young mice; cited from earlier work.
Data set [3] concerns endogenous Gli in Rh30 cells. Put plainly: Gli-mediated transcription reporter assay in Rh30 cells. Type of data set: cell-based. Put shortly: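 Rh30 cells seeded at 3×10^5 per dish in RPMI-1640 with 10% FBS (37 °C, 5% CO2); after 24 h (~70% confluence) transfected with GliLuc-BS (500 ng/mL) and pRL-CMV (2.5 ng/mL) using Fugene6. Replated into 96-well plates 6 h post-transfection; 18 h later exposed to test compound or DMSO for 24 h. Lysed cells read by dual luciferase as firefly/Renilla ratio.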
(In a reporter assay the amount or activity of a reporter protein is the signal.)

Data set [4] deals with medulloblastoma. As to conditions: mouse model in which Ptch1 is inactivated; cited from earlier work.
Data set [5] is described as follows: Microsomal stability assay. It counts as in vitro ADME. As to conditions: CD-1 female mouse liver microsomes, 37°C. On the technique in general: Liver microsomes are a subcellular fraction often used to study metabolism.
The test system of data set [6] is Histone deacetylase (HDAC). The data set can be described thus: HDAC inhibition. Type of data set: biochemical. As to conditions: up to 40 µM; data not shown.
In data set [7] the test system is Hh signal-mediated alkaline phosphatase. Put plainly: Hh signal-mediated alkaline phosphatase induction in C3H10T1/2 cells. It counts as cell-based, mouse. As to conditions: osteoblastic differentiation marker.
Data set [8] relates to Gli1-target genes in Rh30 cells. The data set can be described thus: Real-time RT-PCR of Gli1-target genes in Rh30 cells. Type of data set: cell-based. As to conditions: 24 h after addition. (In qPCR the cycle at which signal appears reflects the starting amount.)

For `CN(C)c1ccccc1CN1CCCN(Cc2ccccc2N(C)C)C1c1ccncc1` [GANT61, reference compound], the pIC50 in data set [1] (Homo sapiens, C3H 10T1/2, 24 h, read-out: IC50, Gli-Luc signal in Gli1-transfected C3H10T1/2 cells) was ~4.70.
Regarding `COc1cc(OC)cc(C(=O)Nc2ccc(Cl)c(-c3nc4ccc(N(C)C)cc4[nH]3)c2)c1` [HhAntag], the efficacy result in the data set with medulloblastoma [2] is reported as “not to be effective”. Besides, the “effect on bone development” value with bone development is listed as “permanent defects in bone development”. Besides, in data set [3] (concentration as high as 40 µM), the “Gli-Luc inhibition in Rh30 cells, in words” value (from here on “Gli-Luc inhibition”) was “almost no Gli-Luc inhibition”. The effect on medulloblastoma result with medulloblastoma [4] is reported as “eliminate medulloblastoma”.
For `CC(C(=O)NCCc1ccc(O)cc1)c1cccc(C(=O)c2ccccc2)c1` (stereo not shown) [compound 5], the “time to complete consumption in mouse liver microsomes” value in data set [5] was “less than 1 h”. Also, the HDAC inhibition result in data set [6] is “do not inhibit”.
Consider `CCCN(CCc1ccc(O)cc1)C(=O)C(C)c1cccc(C(=O)c2ccccc2)c1` (stereo not shown) [compound 6], for which the “time to complete consumption in mouse liver microsomes” value in data set [5] is recorded as “less than 1 h”. For the same compound, the HDAC inhibition result in data set [6] was “do not inhibit”.
`CC(C(=O)NCCc1ccc2[nH]ccc2c1)c1cccc(C(=O)c2ccccc2)c1` (stereo not shown) [compound 20, N-(2-(1H-Indol-5-yl)ethyl)-2-(3-benzoylphenyl)propanamide]: the “inhibition of Gli1-mediated transcription (Gli-Luc), relative potency in words” value (from here on “inhibition … relative potency in words”) in [1] is reported as “much weaker activity than 5”.
With `CC(C(=O)NCc1ccc2[nH]ccc2c1)c1cccc(C(=O)c2ccccc2)c1` (stereo not shown) [compound 21, N-((1H-Indol-5-yl)methyl)-2-(3-benzoylphenyl)propanamide], the “inhibition … relative potency in words” value in data set [1] is “higher activity than 20”.
As for `CC(C(=O)Nc1ccc2[nH]ccc2c1)c1cccc(C(=O)c2ccccc2)c1` (stereo not shown) [compound 22, 2-(3-Benzoylphenyl)-N-(1H-indol-5-yl)propanamide], in [1], the “inhibition … relative potency in words” value was “higher activity than 20”.
On to `CC(C(=O)Nc1ccc2cc[nH]c2c1)c1cccc(C(=O)c2ccccc2)c1` (stereo not shown) [compound 23, 2-(3-Benzoylphenyl)-N-(1H-indol-6-yl)propanamide], for which the “inhibitory effect in inducing Hh signal-mediated alkaline phosphatase” value (“inhibitory effect” for short) in data set [7] is given as “much smaller than that of HhAntag”. In addition, the “Gli-Luc inhibition” value in data set [3] (10 µM or 20 µM, 24 h) is “inhibition with similar or slightly weaker potency”. For the same compound, the “stability in mouse liver microsomes, in words” value in data set [5] was “much more stable than 5 and 6”. Besides, in [1], the “inhibition … relative potency in words” value was “best among the tested analogs”.
For `CC(CNC(=O)Cc1ccc2[nH]ccc2c1)c1cccc(C(=O)c2ccccc2)c1` (stereo not shown) [compound 25, N-(2-(3-Benzoylphenyl)propyl)-2-(1H-indol-5-yl)acetamide], in data set [1], the “inhibition … relative potency in words” value is “only weak activity”.
As to `CC(CNC(=O)c1cc2ccccc2[nH]1)c1cccc(C(=O)c2ccccc2)c1` (stereo not shown) [compound 28, N-(2-(3-Benzoylphenyl)propyl)-1H-indole-2-carboxamide], in data set [1], the “inhibition … relative potency in words” value is reported as “equipotent inhibitors”.
With `CC(CNC(=O)c1c[nH]c2ccccc12)c1cccc(C(=O)c2ccccc2)c1` (stereo not shown) [compound 29, N-(2-(3-Benzoylphenyl)propyl)-1H-indole-3-carboxamide], in data set [1], the “inhibition … relative potency in words” value is “equipotent inhibitors”.
In the case of `CC(CNC(=O)c1cccc2[nH]ccc12)c1cccc(C(=O)c2ccccc2)c1` (stereo not shown) [compound 30, N-(2-(3-Benzoylphenyl)propyl)-1H-indole-4-carboxamide], in [1], the “inhibition … relative potency in words” value was “decreased the potency”.
Consider `CC(CNC(=O)c1cccc2cc[nH]c12)c1cccc(C(=O)c2ccccc2)c1` (stereo not shown) [compound 31, N-(2-(3-Benzoylphenyl)propyl)-1H-indole-7-carboxamide], for which the “inhibition … relative potency in words” value in data set [1] was “decreased the potency”.
With `CC(C(=O)N(C)c1ccc2cc[nH]c2c1)c1cccc(C(=O)c2ccccc2)c1` (stereo not shown) [compound 32, 2-(3-Benzoylphenyl)-N-(1H-indol-6-yl)-N-methylpropanamide], the “inhibition … relative potency in words” value in data set [1] is “Little improvement”.
For the compound `CCCN(C(=O)C(C)c1cccc(C(=O)c2ccccc2)c1)c1ccc2cc[nH]c2c1` (stereo not shown) [compound 33, 2-(3-Benzoylphenyl)-N-(1H-indol-6-yl)-N-propylpropanamide], in data set [8], the “expression of Gli1-target genes in Rh30 cells (RT-PCR)” value is recorded as “inhibits expression of Gli1-target genes”. In addition, the “inhibitory effect” value in data set [7] is given as “much smaller than that of HhAntag”. For the same compound, the “Gli-Luc inhibition” value in data set [3] (10 µM or 20 µM, 24 h) was “inhibition with similar or slightly weaker potency”. Also, in [5], the “stability in mouse liver microsomes, in words” value is “much more stable than 5 and 6”. In addition, the HDAC inhibition entry in data set [6] is given as “do not inhibit”.
For the compound `CCCC(C)(C(=O)Nc1ccc2cc[nH]c2c1)c1cccc(C(=O)c2ccccc2)c1` (stereo not shown) [compound 40, 2-(3-Benzoylphenyl)-N-(1H-indol-6-yl)-2-methylpentanamide], the “inhibition … relative potency in words” value in data set [1] is “did not increase potency”.
Same read-out and setting: with `CCCn1ccc2ccc(NC(=O)C(C)c3cccc(C(=O)c4ccccc4)c3)cc21` (stereo not shown) [compound 41, 2-(3-Benzoylphenyl)-N-(1-propyl-1H-indol-6-yl)propanamide] the entry was “did not increase potency”.
For the compound `CCCN(C(=O)C(C)c1cccc(C(=O)c2ccccc2)c1)c1ccc2[nH]ccc2c1` (stereo not shown) [compound 42, 2-(3-Benzoylphenyl)-N-(1H-indol-5-yl)-N-propylpropanamide], in data set [7], the “inhibitory effect” value was “much smaller than that of HhAntag”. Further, the “Gli-Luc inhibition” value in data set [3] (10 µM or 20 µM, 24 h) is given as “inhibition with similar or slightly weaker potency”. In addition, the HDAC inhibition entry in data set [6] is on record as “do not inhibit”.
Turning to `CCCN(C(=O)C(C)c1cccc(C(=O)c2ccccc2)c1)c1cccc2[nH]ccc12` (stereo not shown) [compound 43, 2-(3-Benzoylphenyl)-N-(1H-indol-4-yl)-N-propylpropanamide], in data set [1], the “inhibition … relative potency in words” value was “equipotent to 33”.
In the case of `CCCN(Cc1ccc2[nH]ccc2c1)C(=O)C(C)c1cccc(C(=O)c2ccccc2)c1` (stereo not shown) [compound 44, N-((1H-Indol-5-yl)methyl)-2-(3-benzoylphenyl)-N-propylpropanamide], the “inhibition … relative potency in words” value in [1] is given as “weaker potency than 42”.
